Measurements: ChEMBL document CHEMBL1208768, “Synthesis, selective anti-Helicobacter pylori activity, and cytotoxicity of novel N-substituted-2-oxo-2H-1-benzopyran-3-carboxamides” (Bioorg Med Chem Lett, 2010)
Values after ≈ are worked out from the molar mass of the structure shown. Active and inactive are the calls of the source. The calls are words filed in the database; no cut-off is given here.

Legend:
[1] = system: Enterobacter; assay: Antibacterial activity against Enterobacter after 18 to 22 hrs by broth microdilution method; type: functional
Summary of the method: (§1)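 Clinical respiratory-tract isolates from patients, subcultured for purity and identified conventionally. Broth microdilution per NCCLS in Mueller–Hinton II broth; each plate had growth controls (bacteria, no compound) and medium-only controls. Incubation 18–22 h at 35 °C. MIC taken as the lowest concentration giving complete growth inhibition by unaided eye.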

[2] = system: AGS; assay: Antiinflammatory activity in human AGS cells assessed as inhibition of IL-8 production at 5 ug/mL after 24 hrs; type: functional, cell-based
Summary of the method: (§2)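 AGS gastric adenocarcinoma cells were grown in F-12K with 10% FBS. They were seeded at 1 × 10⁵/mL for 24 h, preincubated 1 h with compound at 5 or 0.5 µg/mL, then exposed to H. pylori.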

[3] = system: Candida albicans; assay: Antifungal activity against Candida albicans after 24 hrs by broth microdilution method; type: functional
Summary of the method: (§3)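 Candida isolates from respiratory-tract specimens, tested by NCCLS broth microdilution in Sabouraud dextrose broth. Serial compound dilutions inoculated to 10³/mL, with fungus-only and medium-only controls. Incubated 24 h at 37 °C. MIC was the lowest concentration with complete visible growth inhibition.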

[4] = system: Escherichia coli; assay: Antibacterial activity against Escherichia coli after 18 to 22 hrs by broth microdilution method; type: functional; summary of the method: as §1
[5] = system: Klebsiella aerogenes; assay: Antibacterial activity against Enterobacter aerogenes after 18 to 22 hrs by broth microdilution method; type: functional; summary of the method: as §1
[6] = Solubility of the compound in DMSO at 0.0039 to 128 ug/mL; type: physicochemical
[7] = system: Citrobacter freundii; assay: Antibacterial activity against Citrobacter freundii after 18 to 22 hrs by broth microdilution method; type: functional; summary of the method: as §1
[8] = system: Staphylococcus epidermidis; assay: Antibacterial activity against Staphylococcus epidermidis after 18 to 22 hrs by broth microdilution method; type: functional; summary of the method: as §1
[9] = system: Enterococcus faecalis; assay: Antibacterial activity against Streptococcus faecalis after 18 to 22 hrs by broth microdilution method; type: functional; summary of the method: as §1
[10] = system: Proteus vulgaris; assay: Antibacterial activity against Proteus vulgaris after 18 to 22 hrs by broth microdilution method; type: functional; summary of the method: as §1
[11] = system: [Candida] sake; assay: Antifungal activity against Candida sake after 24 hrs by broth microdilution method; type: functional; details: Fermentozyma sake; summary of the method: as §3
[12] = system: Staphylococcus aureus; assay: Antibacterial activity against Staphylococcus aureus after 18 to 22 hrs by broth microdilution method; type: functional; summary of the method: as §1
[13] = system: AGS; assay: Antiinflammatory activity in human AGS cells assessed as inhibition of IL-8 production at 0.5 ug/mL after 24 hrs; type: functional, cell-based; summary of the method: as §2
[14] = system: Staphylococcus haemolyticus; assay: Antibacterial activity against Staphylococcus haemolyticus after 18 to 22 hrs by broth microdilution method; type: functional; summary of the method: as §1
[15] = system: Pichia kudriavzevii; assay: Antifungal activity against Candida krusei after 24 hrs by broth microdilution method; type: functional; summary of the method: as §3
[16] = system: Klebsiella oxytoca; assay: Antibacterial activity against Klebsiella oxytoca after 18 to 22 hrs by broth microdilution method; type: functional; summary of the method: as §1
[17] = system: Staphylococcus hominis; assay: Antibacterial activity against Staphylococcus hominis after 18 to 22 hrs by broth microdilution method; type: functional; summary of the method: as §1
[18] = system: Klebsiella pneumoniae; assay: Antibacterial activity against Klebsiella pneumoniae after 18 to 22 hrs by broth microdilution method; type: functional; summary of the method: as §1
[19] = Cytotoxicity against human EAhy926 cells assessed as cell survival at 5 ug/mL after 24 hrs by trypan blue exclusion assay; type: cell-based, EA.hy 926; details: read-out: Survival
Summary of the method: (§4)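 EAhy cells in DMEM (high glucose) with 10% FBS, at 1 × 10⁵/mL in exponential growth and 60–70% confluent, were exposed 24 h at 37 °C to compounds from DMSO stocks (final DMSO ≤0.5%). Controls were cells alone or with DMSO, and 1 mM sodium nitroprusside as positive control. Cells were scraped, mixed 1:1 with 0.4% Trypan blue and counted on a hemocytometer by two operators. Result given as % viable cells.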

[20] = system: Helicobacter pylori; assay: Antibacterial activity against metronidazole-resistant Helicobacter pylori isolate 8 after 72 hrs by agar dilution method; type: functional; details: isolate 8, 72 h
Summary of the method: (§5)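 H. pylori clinical isolates (ATCC 43504 control each session) stored at -80 °C and subcultured twice on Columbia agar with 10% horse serum and 0.25% yeast extract. Suspensions of 0.5 McFarland were spotted by Steer's replicator at about 5 × 10⁵ CFU/spot onto agar with twofold compound dilutions. Plates were incubated 72 h at 37 °C in 10% CO₂. MIC was the lowest concentration without visible growth.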

[21] = system: Helicobacter pylori; assay: Antibacterial activity against Helicobacter pylori ATCC 43504 clinical isolates after 72 hrs by agar dilution method; type: functional; details: ATCC 43504, 72 h
Summary of the method: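 Agar dilution per NCCLS. Twenty clinical strains from duodenal ulcer or gastritis patients, with ATCC 43504 as control in each session, were subcultured twice on Columbia agar plus 10% horse serum and 0.25% yeast extract (72 h, 37 °C, 10% CO₂). Inoculum of 0.5 McFarland in Wilkins Chalgren broth, about 5 × 10⁵ CFU/spot by Steer's replicator. Plates held twofold compound dilutions down to 0.0039 µg/mL and were incubated 72 h at 37 °C, 10% CO₂. MIC was the lowest concentration inhibiting visible growth.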

[22] = system: Helicobacter pylori; assay: Antibacterial activity against metronidazole-resistant Helicobacter pylori NCTC 11637 after 72 hrs by agar dilution method; type: functional; details: NCTC 11637, 72 h; summary of the method: as §5
[23] = system: Helicobacter pylori; assay: Antibacterial activity against metronidazole-resistant Helicobacter pylori isolate 20 after 72 hrs by agar dilution method; type: functional; details: isolate 20, 72 h; summary of the method: as §5
[24] = Cytotoxicity against human EAhy926 cells assessed as cell survival at 50 ug/mL after 24 hrs by trypan blue exclusion assay; type: cell-based, EA.hy 926; details: read-out: Survival; summary of the method: as §4
[25] = Cytotoxicity against human EAhy926 cells assessed as cell survival at 0.05 ug/mL after 24 hrs by trypan blue exclusion assay; type: cell-based, EA.hy 926; details: read-out: Survival; summary of the method: as §4
[26] = Cytotoxicity against human EAhy926 cells assessed as cell survival at 0.5 ug/mL after 24 hrs by MTT assay; type: cell-based, EA.hy 926; details: read-out: Survival
[27] = system: AGS (Homo sapiens); assay: Cytotoxicity against human AGS cells assessed as cell survival at 50 ug/mL after 24 hrs by MTT assay
[28] = system: Helicobacter pylori; assay: Antibacterial activity against metronidazole-resistant Helicobacter pylori isolate 18 after 72 hrs by agar dilution method; type: functional; details: isolate 18, 72 h; summary of the method: as §5
[29] = Cytotoxicity against human EAhy926 cells assessed as cell survival at 0.5 ug/mL after 24 hrs by trypan blue exclusion assay; type: cell-based, EA.hy 926; details: read-out: Survival; summary of the method: as §4
[30] = Cytotoxicity against human EAhy926 cells assessed as cell survival at 5 ug/mL after 24 hrs by MTT assay; type: cell-based, EA.hy 926; details: read-out: Survival
[31] = system: Helicobacter pylori; assay: Antibacterial activity against metronidazole-resistant Helicobacter pylori isolate 1 after 72 hrs by agar dilution method; type: functional; details: isolate 1, 72 h; summary of the method: as §5

| Structure (SMILES) | MIC [1] [mg/L] | inhibition [2] | MIC [3] [mg/L] | MIC [4] [mg/L] | MIC [5] [mg/L] | MIC [7] [mg/L] | MIC [8] [mg/L] | MIC [9] [mg/L] | MIC [10] [mg/L] | MIC [11] [mg/L] | MIC [12] [mg/L] | inhibition [13] | MIC [14] [mg/L] | MIC [15] [mg/L] | MIC [16] [mg/L] | MIC [17] [mg/L] | MIC [18] [mg/L] | viability at 24 h, 5 ug/mL [19] [%] | MIC [20] [mg/L] | MIC50 [21] [mg/L] | also measured |
| --- | --- | --- | --- | --- | --- | --- | --- | --- | --- | --- | --- | --- | --- | --- | --- | --- | --- | --- | --- | --- | --- |
| Cc1ccc2oc(=O)c(C(=O)Nc3ccc(C(=O)O)cc3)cc2c1 | > 128 | inactive | > 128 | > 128 | > 128 | > 128 | > 128 | > 128 | > 128 | > 128 | > 128 | inactive | > 128 | > 128 | > 128 | > 128 | > 128 | – | – | – | solubility [6]: Insoluble |
| CCOC(=O)c1ccc(NC(=O)c2cc3cc(C)ccc3oc2=O)cc1 | > 128 | inactive | > 128 | > 128 | > 128 | > 128 | > 128 | > 128 | > 128 | > 128 | > 128 | inactive | > 128 | > 128 | > 128 | > 128 | > 128 | 59 | 8 (≈ 22.8 µM) | 4 (≈ 11.4 µM) | MIC90 [21]: 8 mg/L (≈ 22.8 µM); MIC [22]: 4 mg/L (≈ 11.4 µM); MIC [23]: 2 mg/L (≈ 5.69 µM); viability at 24 h, 50 ug/mL [24]: 14%; viability at 24 h, 0.05 ug/mL [25]: 80%; viability at 24 h, 0.5 ug/mL [26]: 99%; viability at 24 h, 50 ug/mL [27]: 63%; MIC [28]: 2 mg/L (≈ 5.69 µM); viability at 24 h, 0.5 ug/mL [29]: 77%; viability at 24 h, 5 ug/mL [30]: 81%; MIC [31]: 8 mg/L (≈ 22.8 µM) |
| CCOC(=O)c1ccc(NC(=O)c2cc3cc(O)ccc3oc2=O)cc1 | > 128 | inactive | > 128 | > 128 | > 128 | > 128 | > 128 | > 128 | > 128 | > 128 | > 128 | inactive | > 128 | > 128 | > 128 | > 128 | > 128 | 80 | 2 (≈ 5.66 µM) | 4 (≈ 11.3 µM) | MIC90 [21]: 8 mg/L (≈ 22.6 µM); MIC [22]: 8 mg/L (≈ 22.6 µM); MIC [23]: 2 mg/L (≈ 5.66 µM); viability at 24 h, 50 ug/mL [24]: 77%; viability at 24 h, 0.05 ug/mL [25]: 93%; viability at 24 h, 0.5 ug/mL [26]: 99%; viability at 24 h, 50 ug/mL [27]: 82%; MIC [28]: 8 mg/L (≈ 22.6 µM); viability at 24 h, 0.5 ug/mL [29]: 83%; viability at 24 h, 5 ug/mL [30]: 99%; MIC [31]: 4 mg/L (≈ 11.3 µM) |
| CCOC(=O)c1ccc(NC(=O)c2cc3cc(Br)cc(Cl)c3oc2=O)cc1 | > 128 | inactive | > 128 | > 128 | > 128 | > 128 | > 128 | > 128 | > 128 | > 128 | > 128 | inactive | > 128 | > 128 | > 128 | > 128 | > 128 | 71 | 4 (≈ 8.88 µM) | 8 (≈ 17.8 µM) | MIC90 [21]: 16 mg/L (≈ 35.5 µM); MIC [22]: 16 mg/L (≈ 35.5 µM); MIC [23]: 8 mg/L (≈ 17.8 µM); viability at 24 h, 50 ug/mL [24]: 58%; viability at 24 h, 0.05 ug/mL [25]: 94%; viability at 24 h, 0.5 ug/mL [26]: 98%; viability at 24 h, 50 ug/mL [27]: 64%; MIC [28]: 8 mg/L (≈ 17.8 µM); viability at 24 h, 0.5 ug/mL [29]: 86%; viability at 24 h, 5 ug/mL [30]: 75%; MIC [31]: 8 mg/L (≈ 17.8 µM) |
| CCOC(=O)c1ccc(NC(=O)c2cc3ccc(O)cc3oc2=O)cc1 | > 128 | inactive | > 128 | > 128 | > 128 | > 128 | > 128 | > 128 | > 128 | > 128 | > 128 | inactive | > 128 | > 128 | > 128 | > 128 | > 128 | 92 | 4 (≈ 11.3 µM) | 8 (≈ 22.6 µM) | MIC90 [21]: 8 mg/L (≈ 22.6 µM); MIC [22]: 8 mg/L (≈ 22.6 µM); MIC [23]: 2 mg/L (≈ 5.66 µM); viability at 24 h, 50 ug/mL [24]: 64%; viability at 24 h, 0.05 ug/mL [25]: 96%; viability at 24 h, 0.5 ug/mL [26]: 99%; viability at 24 h, 50 ug/mL [27]: 78%; MIC [28]: 8 mg/L (≈ 22.6 µM); viability at 24 h, 0.5 ug/mL [29]: 95%; viability at 24 h, 5 ug/mL [30]: 82%; MIC [31]: 8 mg/L (≈ 22.6 µM) |
